Data: ChEMBL document CHEMBL5661979, “Pharmacological inhibition of BMK1 suppresses tumor growth through promyelocytic leukemia protein” (Cancer Cell, 2010)
Active and inactive are the calls of the source. The rule behind the calls is not given here.

Key:
Lewis lung carcinoma = experiment: Antitumor activity against mouse LL2 cells allografted in C57Bl/6 mouse assessed as decrease in BrdU incorporation in cell nuclei in tumor at 50 mg/kg, ip by fluorescence microscopic analysis; type: functional, organism-based
Summary of the method: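 HeLa or LL/2 tumor sections from treated and control xenograft mice were stained with anti-BrdU antibody and DAPI and imaged by fluorescence microscopy. n = 6 mice, 9 slices.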

[1] = target: T1, Mitogen-activated protein kinase kinase kinase kinase 2 (Homo sapiens) (UniProt Q12851); experiment: Inhibition of GCK in human HeLa cells lysate at 50 uM pre incubated for 15 mins followed by ADP acyl phosphate probe addition and measured after 10 mins by LC-MS/MS analysis relative to control; type: subcellular; conditions: time 25.0 min
T1 sequence (whole entry): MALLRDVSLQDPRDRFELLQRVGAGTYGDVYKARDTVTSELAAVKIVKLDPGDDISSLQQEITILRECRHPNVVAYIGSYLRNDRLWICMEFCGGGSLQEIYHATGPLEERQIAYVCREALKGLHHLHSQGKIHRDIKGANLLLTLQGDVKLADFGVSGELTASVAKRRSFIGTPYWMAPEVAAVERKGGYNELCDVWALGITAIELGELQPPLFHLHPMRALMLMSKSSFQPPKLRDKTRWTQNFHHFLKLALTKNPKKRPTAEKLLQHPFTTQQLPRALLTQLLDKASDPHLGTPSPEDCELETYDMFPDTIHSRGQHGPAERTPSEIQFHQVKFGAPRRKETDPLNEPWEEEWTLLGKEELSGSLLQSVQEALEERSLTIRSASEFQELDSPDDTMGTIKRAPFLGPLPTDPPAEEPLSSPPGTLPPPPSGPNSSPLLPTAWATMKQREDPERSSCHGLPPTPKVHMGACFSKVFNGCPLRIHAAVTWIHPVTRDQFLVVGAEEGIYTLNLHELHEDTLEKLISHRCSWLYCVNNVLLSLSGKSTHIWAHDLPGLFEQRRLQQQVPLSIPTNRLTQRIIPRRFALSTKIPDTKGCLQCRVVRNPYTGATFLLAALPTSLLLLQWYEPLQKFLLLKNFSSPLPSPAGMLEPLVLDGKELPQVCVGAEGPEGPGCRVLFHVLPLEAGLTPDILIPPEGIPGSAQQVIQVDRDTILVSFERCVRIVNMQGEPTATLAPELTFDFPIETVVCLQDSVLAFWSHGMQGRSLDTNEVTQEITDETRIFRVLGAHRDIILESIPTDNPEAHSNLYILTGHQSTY

[2] = target: Mitogen-activated protein kinase kinase kinase 2 (Homo sapiens) (UniProt Q9Y2U5); experiment: Inhibition of MAP3K2 in human HeLa cells lysate at 10 uM pre incubated for 15 mins followed by ADP acyl phosphate probe addition and measured after 10 mins by LC-MS/MS analysis relative to control; type: subcellular; conditions: time 25.0 min
[3] = target: Serine/threonine-protein kinase Nek4 (Homo sapiens, UniProt P51957); experiment: Inhibition of NEK4 in human HeLa cells lysate pre incubated for 15 mins followed by ATP acyl phosphate probe addition and measured after 10 mins by LC-MS/MS analysis; type: subcellular
[4] = target: Dual specificity mitogen-activated protein kinase kinase 1 (Homo sapiens, UniProt Q02750); experiment: Inhibition of MAP2K1 in human HeLa cells lysate at 10 uM pre incubated for 15 mins followed by ATP acyl phosphate probe addition and measured after 10 mins by LC-MS/MS analysis relative to control; type: subcellular; conditions: time 25.0 min
[5] = Clearance in Sprague-Dawley rat at 1 mg/kg, iv measured up to 8 hrs by LC-MS/MS analysis; type: ADME, organism-based; conditions: in vivo
Summary of the method: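 Sprague-Dawley rats given one intravenous dose or one oral dose of 2 mg/kg. Plasma drug concentrations were followed over time, with samples taken out to 8 hr after dosing. PK parameters (clearance, volume of distribution, half-life, oral bioavailability, Cmax) were calculated from these concentration–time data.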

[6] = target: Mixed lineage kinase domain-like protein (Homo sapiens, UniProt Q8NB16); experiment: Inhibition of MLKL in human HeLa cells lysate pre incubated for 15 mins followed by ADP acyl phosphate probe addition and measured after 10 mins by LC-MS/MS analysis; type: subcellular
[7] = target: Dual specificity mitogen-activated protein kinase kinase 4 (Homo sapiens, UniProt P45985); experiment: Inhibition of MAP2K4 in human HeLa cells lysate pre incubated for 15 mins followed by ATP acyl phosphate probe addition and measured after 10 mins by LC-MS/MS analysis; type: subcellular
[8] = target: T2, Ribosomal protein S6 kinase alpha-1 (Homo sapiens, UniProt Q15418); experiment: Inhibition of C-terminal RPS6KA1 kinase domain (unknown origin) assessed as remaining activity at 10 uM by ATP-competition binding assay relative to control
[9] = target: T2, Ribosomal protein S6 kinase alpha-1; experiment: Inhibition of RSK1 domain 2 K1 site in human HeLa cells lysate at 50 uM pre incubated for 15 mins followed by ADP acyl phosphate probe addition and measured after 10 mins by LC-MS/MS analysis relative to control; type: subcellular; conditions: time 25.0 min
[10] = target: T3, Serine/threonine-protein kinase A-Raf (Homo sapiens) (UniProt P10398); experiment: Inhibition of ARAF in human HeLa cells lysate at 50 uM pre incubated for 15 mins followed by ATP acyl phosphate probe addition and measured after 10 mins by LC-MS/MS analysis relative to control; type: subcellular; conditions: time 25.0 min
T3 sequence (whole entry): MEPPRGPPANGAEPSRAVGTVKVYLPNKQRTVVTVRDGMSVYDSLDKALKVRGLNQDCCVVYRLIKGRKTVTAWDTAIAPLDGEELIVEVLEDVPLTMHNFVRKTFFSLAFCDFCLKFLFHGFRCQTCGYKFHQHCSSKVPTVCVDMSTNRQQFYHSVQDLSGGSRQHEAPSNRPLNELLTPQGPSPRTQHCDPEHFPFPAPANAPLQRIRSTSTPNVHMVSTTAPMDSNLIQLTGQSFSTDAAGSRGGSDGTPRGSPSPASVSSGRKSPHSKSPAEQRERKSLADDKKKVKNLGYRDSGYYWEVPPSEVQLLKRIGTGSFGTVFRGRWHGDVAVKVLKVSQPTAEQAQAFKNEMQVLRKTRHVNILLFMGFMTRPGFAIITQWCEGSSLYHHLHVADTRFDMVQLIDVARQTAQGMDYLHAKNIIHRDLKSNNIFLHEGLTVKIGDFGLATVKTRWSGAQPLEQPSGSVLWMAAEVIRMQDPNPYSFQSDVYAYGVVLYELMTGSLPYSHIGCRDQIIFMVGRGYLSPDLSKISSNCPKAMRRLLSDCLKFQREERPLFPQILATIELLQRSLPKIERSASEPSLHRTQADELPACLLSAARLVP
Summary of the method: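 KiNativ-type profiling in HeLa lysate (5 mg/mL total protein). Lysate preincubated 15 min with inhibitor at 50, 10, 2, 0.8 or 0 μM, then ATP or ADP acylphosphate probe added (5 μM final) for 10 min. Reaction stopped with urea and analysed by targeted MS, using up to four fragment ions per kinase peptide-probe conjugate. % inhibition calculated against untreated lysate. Duplicate reactions.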

HeLa = experiment: Antitumor activity against human HeLa cells xenografted in NOD/SCID mouse assessed as reduction tumor growth at 50 mg/kg, ip administered for 28 days; type: functional, organism-based; conditions: time 28.0 day
Summary of the method: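 HeLa cells (5×10^5, in DMEM) were injected s.c. into the right flank of 6-week-old Nod/Scid mice on day 0. Dosing was 50 mg/kg i.p. twice daily, starting on day 1, 7 or 14 and continuing to day 28; controls received carrier. 6 mice per treated group. Tumors were measured every 2–3 days.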

T2 sequence (Q15418 whole entry, the tested form may be a part): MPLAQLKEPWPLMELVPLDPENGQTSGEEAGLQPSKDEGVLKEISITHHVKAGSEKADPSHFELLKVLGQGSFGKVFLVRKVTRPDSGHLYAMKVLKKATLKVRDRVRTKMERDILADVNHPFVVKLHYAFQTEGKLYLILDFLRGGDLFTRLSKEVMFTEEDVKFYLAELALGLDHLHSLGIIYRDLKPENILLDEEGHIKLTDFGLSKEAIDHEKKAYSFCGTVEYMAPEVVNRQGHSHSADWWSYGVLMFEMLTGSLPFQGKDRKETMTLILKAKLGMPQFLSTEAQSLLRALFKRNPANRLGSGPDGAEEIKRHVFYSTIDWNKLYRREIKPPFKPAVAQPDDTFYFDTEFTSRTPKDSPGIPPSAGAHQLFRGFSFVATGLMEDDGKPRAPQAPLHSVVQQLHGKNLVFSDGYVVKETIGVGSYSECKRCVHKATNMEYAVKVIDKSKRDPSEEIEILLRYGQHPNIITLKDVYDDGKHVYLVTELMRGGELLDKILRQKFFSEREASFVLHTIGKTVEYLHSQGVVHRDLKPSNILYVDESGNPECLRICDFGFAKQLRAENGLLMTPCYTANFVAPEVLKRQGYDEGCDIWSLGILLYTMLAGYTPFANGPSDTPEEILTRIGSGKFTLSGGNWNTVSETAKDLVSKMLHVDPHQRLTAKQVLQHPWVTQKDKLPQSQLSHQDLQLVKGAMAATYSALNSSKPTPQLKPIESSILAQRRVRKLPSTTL
Chain of Dual specificity mitogen-activated protein kinase kinase 1 (Q02750 whole entry): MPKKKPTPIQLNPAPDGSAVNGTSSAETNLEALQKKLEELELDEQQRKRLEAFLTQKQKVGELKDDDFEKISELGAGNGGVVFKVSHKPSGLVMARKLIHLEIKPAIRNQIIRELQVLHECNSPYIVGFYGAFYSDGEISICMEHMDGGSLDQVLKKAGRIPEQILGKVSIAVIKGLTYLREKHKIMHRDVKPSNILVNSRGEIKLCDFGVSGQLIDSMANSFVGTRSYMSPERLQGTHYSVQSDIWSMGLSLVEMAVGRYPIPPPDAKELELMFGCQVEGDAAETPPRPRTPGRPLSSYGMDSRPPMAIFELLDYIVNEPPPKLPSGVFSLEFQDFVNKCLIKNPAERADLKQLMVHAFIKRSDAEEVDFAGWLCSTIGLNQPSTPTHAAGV
Chain of Mixed lineage kinase domain-like protein (Q8NB16 whole entry, the tested form may be a part): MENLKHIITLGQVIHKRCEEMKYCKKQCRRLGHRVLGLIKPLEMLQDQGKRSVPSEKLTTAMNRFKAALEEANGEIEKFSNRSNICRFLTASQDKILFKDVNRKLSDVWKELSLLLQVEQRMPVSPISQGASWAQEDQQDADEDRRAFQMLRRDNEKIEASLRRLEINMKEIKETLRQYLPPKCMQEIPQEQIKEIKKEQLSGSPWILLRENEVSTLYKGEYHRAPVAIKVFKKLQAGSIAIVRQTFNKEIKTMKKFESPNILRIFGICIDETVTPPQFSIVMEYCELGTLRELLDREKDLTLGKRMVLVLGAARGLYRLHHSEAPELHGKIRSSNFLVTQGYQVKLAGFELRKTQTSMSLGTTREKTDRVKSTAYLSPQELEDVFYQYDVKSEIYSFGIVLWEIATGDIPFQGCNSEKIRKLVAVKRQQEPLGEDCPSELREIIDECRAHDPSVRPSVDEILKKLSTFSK
Chain of Dual specificity mitogen-activated protein kinase kinase 4 (P45985 whole entry, the tested form may be a part): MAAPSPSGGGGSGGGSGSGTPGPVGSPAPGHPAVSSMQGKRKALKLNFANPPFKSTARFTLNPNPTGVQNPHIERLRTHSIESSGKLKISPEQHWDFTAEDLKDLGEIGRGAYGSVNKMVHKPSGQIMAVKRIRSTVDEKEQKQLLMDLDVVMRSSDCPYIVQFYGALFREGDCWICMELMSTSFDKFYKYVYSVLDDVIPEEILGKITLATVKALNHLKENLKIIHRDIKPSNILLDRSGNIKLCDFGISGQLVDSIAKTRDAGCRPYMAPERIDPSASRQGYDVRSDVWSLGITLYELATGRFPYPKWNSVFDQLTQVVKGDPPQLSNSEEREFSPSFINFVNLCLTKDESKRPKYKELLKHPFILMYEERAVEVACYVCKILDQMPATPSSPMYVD
Chain of Mitogen-activated protein kinase kinase kinase 2 (Homo sapiens) (Q9Y2U5 whole entry): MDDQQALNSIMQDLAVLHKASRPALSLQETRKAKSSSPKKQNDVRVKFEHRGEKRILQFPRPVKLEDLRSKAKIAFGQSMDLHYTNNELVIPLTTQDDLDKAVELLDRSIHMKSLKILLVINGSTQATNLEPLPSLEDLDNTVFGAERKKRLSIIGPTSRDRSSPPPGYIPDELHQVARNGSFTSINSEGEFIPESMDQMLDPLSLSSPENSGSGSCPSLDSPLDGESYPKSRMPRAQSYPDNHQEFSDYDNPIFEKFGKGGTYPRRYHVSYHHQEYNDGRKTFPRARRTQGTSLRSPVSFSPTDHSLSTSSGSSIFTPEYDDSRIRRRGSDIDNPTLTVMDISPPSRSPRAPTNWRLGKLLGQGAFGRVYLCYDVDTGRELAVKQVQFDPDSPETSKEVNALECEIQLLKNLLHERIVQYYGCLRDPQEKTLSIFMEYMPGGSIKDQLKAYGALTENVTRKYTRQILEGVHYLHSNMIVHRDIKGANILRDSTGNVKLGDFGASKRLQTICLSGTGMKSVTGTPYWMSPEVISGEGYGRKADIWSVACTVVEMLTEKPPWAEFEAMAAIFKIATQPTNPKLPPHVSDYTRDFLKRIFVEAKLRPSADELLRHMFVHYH
Chain of Serine/threonine-protein kinase Nek4 (P51957 whole entry): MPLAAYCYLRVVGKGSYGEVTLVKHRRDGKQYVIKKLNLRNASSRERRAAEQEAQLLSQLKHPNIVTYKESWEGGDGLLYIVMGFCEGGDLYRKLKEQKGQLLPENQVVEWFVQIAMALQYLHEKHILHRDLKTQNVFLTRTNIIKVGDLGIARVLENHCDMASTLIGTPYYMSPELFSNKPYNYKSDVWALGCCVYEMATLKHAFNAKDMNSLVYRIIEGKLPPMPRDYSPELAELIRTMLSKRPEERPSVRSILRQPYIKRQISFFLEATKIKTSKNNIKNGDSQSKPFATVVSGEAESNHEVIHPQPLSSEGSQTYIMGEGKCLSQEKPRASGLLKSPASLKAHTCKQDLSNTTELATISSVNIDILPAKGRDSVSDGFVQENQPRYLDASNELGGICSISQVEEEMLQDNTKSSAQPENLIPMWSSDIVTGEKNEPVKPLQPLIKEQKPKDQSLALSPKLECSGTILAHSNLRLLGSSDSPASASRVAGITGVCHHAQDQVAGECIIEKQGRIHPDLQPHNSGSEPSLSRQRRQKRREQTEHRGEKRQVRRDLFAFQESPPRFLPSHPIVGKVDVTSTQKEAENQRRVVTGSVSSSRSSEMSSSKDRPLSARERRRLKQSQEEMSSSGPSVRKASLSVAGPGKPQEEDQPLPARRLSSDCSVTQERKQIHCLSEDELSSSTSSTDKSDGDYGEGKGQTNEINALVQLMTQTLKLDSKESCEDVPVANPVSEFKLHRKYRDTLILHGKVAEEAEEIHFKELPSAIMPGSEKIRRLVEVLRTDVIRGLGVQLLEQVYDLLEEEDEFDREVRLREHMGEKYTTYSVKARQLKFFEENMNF

Structure (SMILES): CCOc1cc(N2CCC(O)CC2)ccc1Nc1ncc2c(n1)N(C)c1ccccc1C(=O)N2C
- Activity (Lewis lung carcinoma): Active
- inhibition [1]: 34.5%
- inhibition [2]: 36.2%
- IC50 [3]: > 50 µM
- inhibition [4]: -1.9%
- clearance [5]: 26 mL/min/kg
- IC50 [6]: > 50 µM
- IC50 [7]: > 50 µM
- Activity [8]: 28%
- inhibition [9]: 63.8%
- inhibition [10]: 4.3%
- Activity (HeLa): Active
